# Results as given in the EternaBench riboswitch data.
# System: MS2 coat protein
# Assay: apparent Kd, MS2 coat protein; higher = weaker binding; RNA-MaP array; FMN 200 µM where present
# Summary of the method: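 Stalled E. coli RNA polymerase produced the designs on Illumina sequencing-chip clusters. SNAP-549-labelled MS2 coat protein was added from 0.7 or 1.5 nM, doubling to 3 µM, without and then with constant ligand, in 100 mM Tris-HCl pH 7.5, 80 mM KCl, 4 mM MgCl2, BSA, DTT, yeast tRNA and Tween-20. The apparent Kd is the median of filtered per-cluster fits of green signal normalised to red-channel RNA signal and control-cluster median Fmax.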
# [1] = designed as: OFF switch for flavin mononucleotide, no ligand
# [2] = ligand present: flavin mononucleotide, designed as: OFF switch for flavin mononucleotide
# [3] = designed as: ON switch for flavin mononucleotide, no ligand
# [4] = ligand present: flavin mononucleotide, designed as: ON switch for flavin mononucleotide
Sequence,apparent Kd [1] [nM],apparent Kd [2] [nM],apparent Kd [3] [nM],apparent Kd [4] [nM]
ACAGUUCUGCAAGGAUAUCGUUCUAGUUUAGUACGAGAAGGUGCUUUAGUUUUUUCUUUGUGUUGACAUGAGGAUCACCCAUGU,23.4,15.2,–,–
ACAUACAUUCGAGGAUAUCGGUGAACAAAUUAACGAGAAGGCGAUAUAAUGUUUAAUCUUAUAAACAUGAGGAUCACCCAUGUA,–,–,68.5,28
ACAUACAUUCGAGGAUAUCGGUGAUUAAUUUUACGAGAAGGCGAUAAAAGAUAUAAAAUUUUAGACAUGAGGAUCACCCAUGUA,–,–,28.6,27.1
ACAUACUUUCGAGGAUAUCGGUGAUAAAUUUUACGAGAAGGCGAUAAAAGAUAUAAUCUUAUAGACAUGAGGAUCACCCAUGUA,–,–,30.5,27.3
ACAUGAGACUAAGGAUAUGAUGUACCUAUAUGUGACAUGAGGAUCACCCAUGUGGUAAGUAUGACUCAGAAGGUAGAGAUAUGU,–,–,222,77.3
ACAUGAGGAUCACCCAUGUAGAAUGAAGAAGGUAGAUACUUGAGGCUCACCCAUGUACAUAGGACUAAGGAUAUUCUAAUAAUU,–,–,25,22
ACAUGAGGAUCACCCAUGUAUACAUAGGAUAUUGGUGAUCAGGGAUGUUUUACAGGAUAUGUCUGCGAGAAGGAUGCAAGUACA,–,–,352,151
ACAUGAGGAUCACCCAUGUAUUACAUGGUUAAGUUUAUUAACAGAAGGCGAAAUUACCACUUGAUCGAGGAUAUGUAUUCUAUU,49.1,43.4,–,–
ACAUGAGGAUCACCCAUGUUGAAUGAGGAUAUUUGACUGCGCAUGAGGUUCUCCCAUGUUCAACCGGAGAAGGUAUUAAUAAUU,–,–,267,160
ACAUGAUACAAGAAGGAUGUAUUUGAUUUGAUCAUAGGAUAUUGUUAUAUUGUUUACUCUAAUAACAUGAGGAUCACCCAUGUA,–,–,7.04,6.95
ACAUGAUAUGUAGGAUAUCACAUUAAUUGAUUAAUAUUUCUAUAUAGAAUUUGAGAAGGACAUUUACAUGAGGAUCACCCAUGU,10.3,10.3,–,–
ACAUGAUAUGUAGGAUAUCACAUUAAUUGUUUAAUAAUUGAAUUUAGGAUUUGAGAAGGACAUUUACAUGAGGAUCACCCAUGU,16.9,12.7,–,–
ACAUGCAUAGCGAUAUGAUCGAGAGAUCAUGUCGCUAAAUUUAGAAGGACAUGAGGAUCACCCAUGUAGGAUAUGGGAGCAUGA,–,–,44.7,11.1
ACAUGGAAUACAGGAUAUGUAAGUUUUAAGUAGAUUGGUUAUUACUUUACUACAGAAGGGUAAUACAUGAGGAUCACCCAUGUA,–,–,16.9,12.2
ACAUGUACAGGAUAUACAUGGAUGAUACACGUAUUUCCACUACAUGAGGAUCACCCAUGUAGAAGGGUACAUGA,39.7,18.4,–,–
ACAUUAGUACCACAUGUAUUACAUGAGGAUCACCCAUGUAACUAGGAUAUGUAUUAGAAUUUACAACAGAAGGAGUUAAUAUGU,9.8,11.9,–,–
ACAUUGAUUGUGAGGAUAUCGAUGUGAUGGUAUGUCGAGAAGGCACAUGAGGAUCACCCAUGUGGGUGUGGGCA,259,292,–,–
ACCAAUGCAGGAUAUACAUGAGGAUCACCCAUGUAUAACCUACAUAGAUGAUUAUCAUGUAGAAGGGCAUUGGA,11.7,8.43,–,–
ACCCUGUCAGGAUAUCCUGCUGUGCGGCCUCUGUAUUCAAGGGAGAAGGGACAUGAGGAUCACCCAUGUAUGAG,40.6,47.5,–,–
ACCUAGUCAGGAUAUGUACGGACCGGAAGCGGAUCGGAGGAGCAGAAGGGACAUGAGGAUCACCCAUGUUUGUU,25.3,28,–,–
ACCUUACAUGAGGAUCACCCAUGUUAGGAUAUCUCGCCUGCACAAACACAGCGCAGGCAGAGAAGGGACGCGGG,28.2,35,–,–
ACGAGCAAGAUUAUUAUGAAUAAACAUGAGGAUCACCCAUGUAAGGAUAUGCAGUGGAAUACACUGCAGAAGGUACAUAGCUCG,11.3,44.2,–,–
ACGCAGAGAGGAUAUACAUGAGGAUCACCCAUGUAUAAACGCACUAACUCUCCUCACUGUAGAAGGCUCAUGCA,11.7,20.4,–,–
ACGCGAUGGGAGAAGGUACUUUAAGAAUUUUACACAUGAGGAUCACCCAUGUAAGGAUAUCCCAUCGUUAAAUAUUAUACAGCA,6.56,5.77,–,–
ACGGAACAUGAGGAUCACCCAUGUAUCUGAGAUAUGGUCUCACAGGAUAUUCAGAGUUGCCAAUCGGAGAAGGGUGACACCAGA,–,–,78.5,43.5
ACGGACCUAGGAUAUACAUGAGGAUCACCCAUGUGCCCGCAUGGUCCGGGUCCUGAGAGUAGAAGGAGGAGCGA,50.9,43.2,–,–
ACGGCCUUACAUGAGGAUCACCCAUGUGAGUAUGGAGUUACACAGGAUAUCCGCGUGGCAGGCAAGGAGAAGGGUGUAUUAGGA,–,–,70,21.9
ACGGUGGUCACAGGAUAUCCGGCCCGCGUGGCCGGAGAAGGGUGACUCAGAACCACAUGAGGAUCACCCAUGUGCCUUGCCGUA,–,–,102,35.5

Sequence,apparent Kd [1] [nM],apparent Kd [2] [nM],apparent Kd [3] [nM],apparent Kd [4] [nM]
ACGUCUUAGUAGAAGGGACUUCGGCUGGUAAGCAUCAUCUCCUUCUCACAUGAGGAUCACCCAUGUCAGGAUAUACUAAGAGUC,7.24,7.35,–,–
ACGUGACGGUGCGCGAGUGGACGGAGAAGGCAGACAUGAGGAUCACCCAUGUGAGCCUGCUAUUCUGAGGAUAUCCGUCCGCUC,38.8,257,–,–
ACGUGUAAUACAGGAUAUGUUAUGGAUUAAUCAACCAGUUAUUACGUUUCGACAGAAGGGUAUACAUGAGGAUCACCCAUGUUA,22.3,17.9,–,–
ACGUUAAUUCGAGGAUAUCGGUGAUUUAUAUUACGAGAAGGCGAUAAUUGUGAUAAACUUAUAGACAUGAGGAUCACCCAUGUA,–,–,42.7,38.8
ACUAAGGAGGUAGGAUAUUGUGUGGUGGCCGGGCUCCCACGGCGAGCGGCACAAGAAGGAUCCCUACAUGAGGAUCACCCAUGU,–,–,24,16.4
ACUAGAUGAGGAUAUGCAUAUUUUCGUGUUCUUCUAGGUUAACAUGAGGAUCACCCAUGUAGAAGGCGUCUAUC,22.2,39.7,–,–
ACUAGAUGAGGAUAUGCAUGUUUUCAUGUUCUUCUAGAUUAACAUGAGGAUCACCCAUGUAGAAGGCGUCUUUA,19.5,34.8,–,–
ACUAGGCGAGGAUAUACAUGCUUAACGCAGGAAAAGCUGCGACAUGAGGAUCACCCAUGUAGAAGGCGCAAAUA,15.7,115,–,–
ACUGCAUAGGCAGGAUAUGCAAAAGCAGAUGCAAAGCAUUUGAAUAACACAUGAGGAUCACCCAUGUAGAAGGGCCUGUGCAGU,20.1,20.2,–,–
ACUGUUGAGUAGAAGGUACGAUAUUAGUUAUAGUAAGGAUAUACUAACAUGAGGAUCACCCAUGUAUAAAUGGAUAAAUAUUCU,–,–,9.91,11.5
ACUUACUGAGGAUAUACAUAGAUUUACAUGAGGAUCACCCAUGUUCCUCUAUGUAUAUAUGUAGAAGGCAGAAGUU,26.3,97.8,–,–
ACUUGCUUGCAGAAGGGUGACAUGAGGAUCACCCAUGUAGCGGGCUGGCGUAAAGUCAGCGCGCCACAGGAUAUGCAGGCCUCG,–,–,61.2,47.6
ACUUGUAAGCAGAAGGCAGUCAUUAUAUUCAUCAUGUAGACAUGAGGAUCACCCAUGUAGAGUACUGAGGAUAUGCAUCGAUAG,6.41,8.85,–,–
ACUUGUAAGCAGAAGGCAGUCAUUAUAUUCAUCAUGUAGACAUGAGGAUCACCCAUGUAUAGUACUGAGGAUAUGCAUCGAUAG,6.75,10.3,–,–
ACUUUAACUCGACAUGAGGAUCACCCAUGUCCUAGUACUACACAGGAUAUCUCGGACUCCUCGUGAGAGAAGGGUGAGCACUAA,–,–,395,587
ACUUUACGAGGAUAUACUGUCGGGCCUCGGGCGUACAUGCGACAUGAGGAUCACCCAUGUAGAAGGCGUUUACU,33.1,119,–,–
AGAAAACAUGAGGAUCACCCAUGUCAGGAUAUCCUGCGGCGAUACAAGCCACGUUGUCGGAGAAGGGACAGGGA,58,89.7,–,–
AGAAAACAUGAGGAUCACCCAUGUGAGGAUAUCGAUGUCCAAGCCCGGGUGCGGGACUCGAGAAGGCACUUGGG,55.7,36.8,–,–
AGAAAACAUGAGGAUCACCCAUGUGAGGAUAUCGAUGUCCAGGGCCUGGUGCGGGACUCGAGAAGGCACUGGGA,59.9,86.9,–,–
AGAAAGGCAGGAUAUACAUGAGGAUCACCCAUGUUAAGAAAGACGGAAACGUCAAGAAGUAGAAGGGCCAAGAA,23.4,21.1,–,–
AGACCGCUACGCCGGUUUCACGCACAGGAUAUGCGGUUACAUGAGGAUCACCCAUGUGGCCAUGUGCAGAAGGGUGGUUCGUUA,–,–,36.1,11.5
AGACGGAGCUGAGGAUAUAACAUGAGGAUCACCCAUGUAAGUCUCCAGGAAACUGGAGACAAUAGUUAGAAGGCAGCUCCGUCA,13.6,22.3,–,–
AGACUGAAGCAAGGAUAUUGUAAGGUUAUUGUACAAGAAGGUGCUGUUUAUGUCUCUUAACAUGAGGAUCACCCAUGUUUUGAA,–,–,19.7,19.1
AGACUGCGUAGAAUUAGCAGCUGACAGGAUAUGACAUGAGGAUCACCCAUGUGAAAUAAGAAGGGUCAGAAGGGUCACGACACA,11.7,9.98,–,–
AGAGACCUCACAGGAUAUGCUGGACUUUGUCCAGCAGAAGGGUGAAAACAUGAGGAUCACCCAUGUAUGGUCUCCAAAUUUAAU,–,–,167,12.8
AGAGACCUCACAGGAUAUGCUGGACUUUGUCCAGCAGAAGGGUGAUAACAUGAGGAUCACCCAUGUAUGGUCUCCAAAUUUAAU,–,–,1110,131
AGAUAGUGGUGAGGAUAUCAGAAUAGAAAGAAAUGAGAAGGCACACAUGAGGAUCACCCAUGUGAGUUCUUGAGAUUACAUGGU,18.4,34.2,–,–
